Platelet DG rel: inhibitors of platelet dense granule secretion, primary screen, cell-based, MLPCN, human platelets; inhibition, %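 (compounds screened at 7.5 µM in platelet-rich plasma)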; hit rate 0.22% among 300,000; human platelet-rich plasma, SFLLRN dense granule ATP release, luminescence;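 active = mean replicate score, as percent of positive control, at or above 50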
FLuc inh counter: firefly luciferase enzyme inhibitors, primary screen, artefact control for luciferase-based inhibitor screens, biochemical, luminescence, ATPLite; Luciferin 4-monooxygenase (Photinus pyralis), P08659; 10 min; inhibition, % at 10 µM; hit rate 1.5% among 200,000; AID 1006, 2008;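 active = inhibition above about 50% when tested at 10 µM, limit read from the data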
Target sequence (P08659 whole entry, looked up): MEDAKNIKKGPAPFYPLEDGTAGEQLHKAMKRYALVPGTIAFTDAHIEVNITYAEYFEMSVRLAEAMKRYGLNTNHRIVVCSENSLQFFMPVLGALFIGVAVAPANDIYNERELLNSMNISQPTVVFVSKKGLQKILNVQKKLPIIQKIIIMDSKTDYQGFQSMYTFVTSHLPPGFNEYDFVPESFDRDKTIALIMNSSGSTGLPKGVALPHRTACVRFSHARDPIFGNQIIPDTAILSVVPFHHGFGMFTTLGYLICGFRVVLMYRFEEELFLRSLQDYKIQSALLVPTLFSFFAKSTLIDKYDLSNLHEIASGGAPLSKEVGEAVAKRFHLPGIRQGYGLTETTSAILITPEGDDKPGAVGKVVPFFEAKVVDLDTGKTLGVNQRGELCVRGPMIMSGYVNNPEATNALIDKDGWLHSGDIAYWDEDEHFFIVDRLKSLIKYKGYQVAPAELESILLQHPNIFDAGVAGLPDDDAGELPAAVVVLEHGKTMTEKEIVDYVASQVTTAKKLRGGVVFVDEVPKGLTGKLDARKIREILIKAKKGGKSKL
FLuc stim CS: FLuc activators, initial screening, artefact control for FLuc-dependent activation tests, biochemical, ATPlite luminescence; 200,000 tested, under 10 active; activation factor at 10 µM; ATPlite luciferase biochemical, 10 min; 0 = ATP-free wells, 1 = DMSO control;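 active = luciferase activation factor, scaled between plate controls, of at least 2 with compound at 10 µM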
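Material: Luciferase/luciferin reagent mix; Doses: test compounds dosed from 2 mM stocks in 100% DMSO; Schedule: 10 min incubation after luciferase reagent addition, room temperature; Measured by: luminescence from luciferase reaction; Read-out: luminescence gain marking luciferase activators.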
PPC-1+TRAIL kill: compounds killing PPC-1 cancer cells with TRAIL present, primary screen, TRAIL potentiator project, ATPLite luminescence, uHTS; PPC-1 cells + TRAIL, ATPLite viability luminescence; cell killing (% activity), % at 4 µM or 5 µM; hit rate 0.41% among 220,000;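 active = cell killing above 50% in the first pass at 4 µM, then a duplicate retest at 5 µM averaging 50% or more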;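 also: plate controls were cells with TRAIL plus DMSO for no effect and medium-only wells lacking cells for full effect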
C8 TRAIL sens: viability loss with TRAIL in NB7+C8 cells, primary screen, TRAIL sensitizer project, cell-based, ATPlite luminescence | AID 624354, 2012 | inhibition (viability loss, TRAIL sensitization), % at 10 µM | hit rate 1% among 360,000;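 active = compounds causing at least 50% loss of cell viability in the single-dose screen, relative to plate controls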
Starred values were filed as active, the others as inactive; x = not tested or not shown. A selection: hits, their analogues and other compounds. The true share with any hit is near 1.6%.

SMILES | Platelet DG rel | FLuc inh counter | FLuc stim CS | PPC-1+TRAIL kill | C8 TRAIL sens
CC(=O)Nc1ccc(C(=O)Nc2nc(-c3ccccn3)cs2)cc1 | 3 | 7 | 0.9 | 34 | -4
CC(C)(C)OC(=O)NCCCCCNC(=O)c1nc[nH]c1C(=O)NCc1ccc(CNC(=O)OC(C)(C)C)cc1 | x | x | x | x | 58*
O=C(Nc1cccc(Br)c1)c1ccc(OC2CSC2)cc1 | 14 | 58* | 0.4 | 2 | x
COc1ccc(/C=N/NC(=O)c2[nH]ncc2Br)c(OC)c1 | 20 | 85* | 0.2 | 14 | -12
CCOC(=O)N1CCN(C(=O)c2cc(-c3ccncc3)nc3ccccc23)CC1 | 0 | x | x | x | 28
CC(=O)c1c(C)[nH]c(C(=O)Nc2ccccn2)c1C | 1 | x | x | x | 51*
CCNC(=O)C1(C)CCCN(C(=O)c2cc(-c3cccs3)oc2C)C1 (stereo not drawn) | x | x | x | x | 0
Cc1cc(Cl)n2c(nc3ccccc32)c1C#N | -1 | -2 | 1 | 4 | -2
Cc1ccc(-n2c(C)csc2=N)cc1 | 3 | 59* | 0.4 | 30 | 11
Cc1cccc(/C=N\NC(=O)c2ccc(Cl)cc2)c1O | 1 | 23 | 0.8 | 34 | 55*
COc1ccc2nc(Nc3ccccc3)sc2c1 | 15 | 77* | 0.2 | 49 | 52*
C(=N\Nc1nc(-c2cccnc2)nc2ccccc12)/c1ccccc1 | 25 | x | x | 21 | 44
CCC(=O)N(C)C[C@H]1Oc2ncc(C#Cc3cccnc3)cc2C(=O)N([C@@H](C)CO)C[C@@H]1C | x | x | x | x | -27
CCOc1cnn(-c2cc(Oc3ccc(C)cc3)ncn2)c(=O)c1Cl | 12 | -5 | 1 | -16 | -2
COc1ccc(/C=N/n2c(N)nc3ccccc32)cc1OC | x | 60* | 0.4 | 34 | 12
O=C(CSc1nn(-c2ccccc2)c(=S)s1)Nn1cnnc1 | -8 | -10 | 1.1 | 15 | 4
CCCS(=O)(=O)NC(=O)C1(C)CCCN(C(=O)c2cc3ccccc3s2)C1 (stereo not drawn) | x | x | x | x | 12
Cc1cccc(C(=O)NC2=NCCS2)c1 | 4 | 54* | 0.5 | 31 | 22
Cc1ccc(Nc2nc(NCc3ccco3)c3ccccc3n2)cc1 | 3 | 6 | 0.9 | 20 | 71*
COc1ccc(N(CC(=O)N2CCN(c3ccccc3)CC2)S(=O)(=O)c2ccccc2)cc1 | x | x | x | x | -19
CCCc1cc2c(=O)c(-c3ccc4c(c3)OCCO4)coc2cc1OC(=O)c1ccco1 | 2 | 8 | 0.9 | 35 | 56*
CC(C)C(=O)Nc1nc2c(c(=O)[nH]1)CCCC2 | -8 | -4 | 1 | -1 | 10
Cc1cccc(C)c1N1C(=O)c2ccccc2NC(=O)C1C(=O)NCCc1ccccc1F (stereo not drawn) | x | x | x | x | -2
CCCCn1c2c(c(=N)c3ccccc31)CCC2 | 123* | x | x | 1 | 0
O=C(N/N=C/c1ccc[nH]1)c1ccc(COc2cccc3cccnc23)cc1 | 7 | 4 | 1 | 3 | 63*
SMILES | Platelet DG rel | FLuc inh counter | FLuc stim CS | PPC-1+TRAIL kill | C8 TRAIL sens
N#CC1(c2ccc(NC(=O)c3ccccc3F)cc2)CCCC1 | 6 | 64* | 0.4 | 37 | 44
Cc1ccc2nc(-c3ccc(NC(=O)COC(=O)c4ccc(=O)[nH]c4)cc3)sc2c1 | 14 | 50* | 0.5 | 50* | 49
O=C(Cn1ncc(Cl)c(Cl)c1=O)NCC1CCCCC1 | x | 0 | 1 | 1 | 95*
Cc1ccc(S(=O)(=O)N(C)C)cc1NC(=O)c1ccc2ccccc2n1 | -5 | x | x | -4 | 12
COc1cccc(C(O)c2nc(-c3cccc(CO)c3)cs2)c1 (stereo not drawn) | x | x | x | x | 14
CCOC(=O)[C@]12CCC=C1N(Cc1ccc(Cl)cc1Cl)C(=O)[C@H](CC(=O)N1CCSCC1)C2 | x | x | x | x | -6
C[C@@H]1COc2cc(N3CCC[C@H]3CO)ccc2S(=O)(=O)N1 | x | x | x | x | -9
N/C(=N\OC(=O)c1ccc2c(c1)OCO2)c1ccncc1 | 20 | x | x | 19 | 60*
COc1ccc(NC(=O)C2(C)CCN2C(=O)c2ccccc2CCc2ccccc2)cc1OC (stereo not drawn) | x | x | x | x | 13
O=C(Cc1ccccc1)Nc1ccc(N2CCCCC2)cc1 | 37 | 73* | 0.3 | 25 | 40
COCCn1c(=S)[nH]c2cc(C(=O)NC3CCCC(C)C3C)ccc2c1=O (stereo not drawn) | x | x | x | x | 6
Cc1cc(/C=C(\C#N)c2nc3ccccc3[nH]2)c(C)n1C | -1 | 78* | 0.2 | 25 | 78*
